Bioassay records (PubChem)
Shown are actives, neighbours in structure and some others; about 2.5% of the full set was active somewhere.
Rce1 inhib = yeast Ras-converting enzyme inhibition; Q03530; yeast membranes, quenched prenylated peptide cleavage fluorescence; 290,000 compounds, 0.27% hits; calls only;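 active means fall in fluorescence gain of 50% or more versus controls, with final raw signal at or below 3038400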
T cell HTS = T cell immune modulation candidate; 330,000 compounds, 0.068% hits; 2C CD8+ T cell-vesicle binding, flow cytometry; active compounds read low; response (vesicle binding), % at 7 µM;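 active means response, share of CD8 T cells binding vesicles, and their 90th percentile fluorescence all below set limits, cut at about 80% in these data, passing the limit was not always enough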;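 further: values below 100% mean blocked vesicle binding to the CD8+ T cells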
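incubation = binding step 1.5 h, 37 °C, antibody labelling 20 min, ice | test system = 2C mouse CD8+ T cells | read-out basis = percent CD8+ FL2 mean versus row control | controls = Peptide-free naked vesicles (low) and QL9 vesicles with 0.7% DMSO vehicle (high) | detection = flow cytometry of vesicle-bound cells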
UCH37 DUB inh = human UCH37 deubiquitinating enzyme inhibition | Q9Y5K5 | purified proteasome/UCH37, Ub-AMC cleavage fluorescence | inhibition, % (concentration not given with the values) | 330,000 compounds, 0.33% hits | AID 588478;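 active means mean inhibition over replicate wells above about 20%, limit read from the data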
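Material: human UCH37 enzyme supplied as purified proteasome complex. Measure: % inhibition of Ub-AMC cleavage fluorescence. Medium: pH 7.4 Tris-HCl (50 mM) with ovalbumin, ATP-MgCl2, DTT. Times: 30 min preincubation with enzyme, 25 min cleavage at room temperature. Detection: AMC fluorescence intensity at 355/460 nm.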
MEKK3 PB1 HTS = raises or lowers MEK5 binding to the human MEKK3 PB1 domain; 290,000 compounds, 1.4% hits; AID 1529; bead-based flow cytometry, Alexa488-MEK5 binding to MEKK3; actives lie on both sides; 0 = blocked by unlabeled MEK5, 100 = vehicle; Q99759; binding response (% of control), % at 10 µM;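 active means binding response more than 3 SD above or below the average of its plate-row segment, actives on both sides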;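 further: Alexa488 bead fluorescence after subtracting the streptavidin-only scavenger bead signal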
Target sequence (Q99759 whole entry, looked up, the tested form may be a part): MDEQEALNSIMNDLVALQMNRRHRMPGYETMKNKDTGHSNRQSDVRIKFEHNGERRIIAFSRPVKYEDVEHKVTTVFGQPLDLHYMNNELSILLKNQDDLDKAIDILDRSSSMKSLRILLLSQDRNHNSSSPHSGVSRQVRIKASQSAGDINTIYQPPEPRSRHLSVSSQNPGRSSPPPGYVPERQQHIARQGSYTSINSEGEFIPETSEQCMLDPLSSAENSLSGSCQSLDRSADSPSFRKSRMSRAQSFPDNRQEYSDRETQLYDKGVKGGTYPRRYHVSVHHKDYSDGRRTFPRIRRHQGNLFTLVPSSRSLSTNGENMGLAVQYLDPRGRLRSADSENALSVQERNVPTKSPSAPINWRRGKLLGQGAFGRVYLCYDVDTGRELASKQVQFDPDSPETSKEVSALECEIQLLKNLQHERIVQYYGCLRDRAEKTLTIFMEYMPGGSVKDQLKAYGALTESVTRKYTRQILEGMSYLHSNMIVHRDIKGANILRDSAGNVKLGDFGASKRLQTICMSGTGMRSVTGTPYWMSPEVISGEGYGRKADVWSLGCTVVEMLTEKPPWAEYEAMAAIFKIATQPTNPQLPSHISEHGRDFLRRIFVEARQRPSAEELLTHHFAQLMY
MEKK2mut PB1 HTS = signal of MEK5 binding to mutant human MEKK2 PB1 domain | bead flow cytometry, Alexa488-MEK5 binding to MEKK2 mutant | percent response, % at 10 µM | 290,000 compounds, 0.35% hits | AID 1530; in the data active means percent response above about 24%, passing the limit was not always enough
MEKK2 WT-MEK5 = raises or lowers MEK5 binding to wildtype human MEKK2 PB1 domain | 290,000 compounds, 1.1% hits | bead flow cytometry, Alexa488-MEK5 binding to MEKK2 WT; actives lie on both sides | AID 1531 | Q9Y2U5 | binding response (% of control), % at 10 µM; in the data active means binding response below about 67% or above about 130%
MEKK2wt confirm = raises or lowers MEK5 binding to wildtype human MEKK2, retest. AID 1892. shares compounds with MEKK3 PB1 HTS. 5,900 compounds, 2.4% hits. binding response (% of control), % at 10 µM. bead flow cytometry, Alexa488-MEK5 binding to MEKK2 WT; actives lie on both sides; in the data active means binding response below about 16% or above about 210%; inactive means in between
MEKK2mut-MEK5 = signal of MEK5 binding to mutant human MEKK2, retest | shares compounds with MEKK3 PB1 HTS | 5,900 compounds, 2% hits | percent response, % at 10 µM | AID 1893 | bead flow cytometry, Alexa488-MEK5 binding to MEKK2 mutant; in the data active means percent response mostly above about 71%, no sharp cut-off; inactive means mostly below about 38%;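 further: higher means compound restores mutant binding toward wildtype level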
MEKK3-MEK5 inh = confirmation of inhibitors of MEK5 binding to human MEKK3 | shares compounds with MEKK3 PB1 HTS | 5,900 compounds, 1.8% hits | AID 1894 | binding response (% of control), % at 10 µM | bead flow cytometry, Alexa488-MEK5 binding to MEKK3; active compounds read low;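 active means binding response below 72% of control, or above a set upper limit, though filed actives all read lower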;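 further: lower values mean stronger disruption of MEK5 binding to MEKK3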
Hits are given with their value; 0 = inactive; - = not tested or not shown; [ ] = remark or other dose.

SMILES	Rce1 inhib	T cell HTS	UCH37 DUB inh	MEKK3 PB1 HTS	MEKK2mut PB1 HTS	MEKK2 WT-MEK5	MEKK2wt confirm	MEKK2mut-MEK5	MEKK3-MEK5 inh
Cc1ccc(C=c2sc3nc(-c4ccco4)nn3c2=O)o1	-	-	0	-	-	-	-	-	-
CCc1ccc(C(=O)c2cnc3ccc(OC)cc3c2N2CCN(CC)CC2)cc1	0	0	0	0	0	0	-	-	-
COc1cccc(C=NNC(=O)CCc2n[nH]c(=O)[nH]c2=O)c1O	-	-	0	-	-	-	-	-	-
Cc1ccsc1C=NN1CCOCC1	-	-	0	-	-	-	-	-	-
Cc1ccc2oc(=O)c3cc(C(=O)NCCCN4CCCCCC4)sc3c2c1	0	0	0	0	0	0	-	-	-
CC(=O)c1cccc(CN2CCC(C(=O)Nc3ccc(Oc4cccnc4)cc3)CC2)c1	0	0	0	0	0	0	-	-	-
NC(Cc1ccc([N+](=O)[O-])cc1)=NOC(=O)Cc1ccccc1	-	-	0	-	-	-	-	-	-
NNc1nc2ccc(Cl)cc2s1	0	0	0	132	0	0	0	0	0
Cc1oc2c(C)c(O)ccc2c(=O)c1-c1cnn(-c2ccccc2)c1	0	0	0	69.0[inhibitor]	0	0	0	0	0
Cc1ccc(NC(=O)COC(=O)c2ccccc2-c2nc3ccccc3s2)c(C)c1	0	0	0	0	0	0	-	-	-
Cc1cc2oc3ccc(NCCCN4CCOCC4)cc3c(=O)c2cc1C	0	0	0	0	0	144	0	0	0
Cc1[nH]c2ccccc2c1/C=N/NC(=S)NC(C)C	0	0	-	0	144.0	18.0	0	0	0
CSCCC(NC(N)=O)C(=O)Nc1cccc(S(=O)(=O)N2CCOCC2)c1 (stereo not given)	0	0	0	72.0[inhibitor]	0	0	0	0	0
CCCn1nnc(NC(=O)c2sc3ccccc3c2Cl)n1	0	0	0	74[inhibitor]	0	0	0	0	0
CCc1ccccc1NC(=O)CN(C)C(=O)Cn1cnc2ccc(Cl)cc2c1=O	-	0	0	-	-	-	-	-	-
Cc1cc(C(=O)c2ccc(Cl)cc2)c(NC(=O)CCl)s1	0	0	0	135.0	0	0	0	0	0
COc1cccc(Oc2ccc(C(F)(F)F)cc2NC(=O)c2cccc(F)c2)c1	0	0	0	0	0	0	-	-	-
CCn1c(SCC(=O)NNC(=O)c2ccco2)nnc1-c1ccco1	0	0	0	0	0	0	-	-	-
O=C(Cc1csc(N2CCOCC2)n1)NN=Cc1ccccc1C(=O)O	-	-	0	-	-	-	-	-	-
CCOc1cc(C=N/N=C2/NC(=O)C(CC(=O)O)S2)ccc1OCc1ccccc1Cl (stereo not given)	-	-	0	-	-	-	-	-	-
O=[N+]([O-])c1cc(Cl)ccc1N1CCN(c2cccc(C(F)(F)F)c2)CC1	0	0	0	0	0	138.0	0	0	0
CC(=O)c1cccc(CN2CCC(C(=O)Nc3ccc(-c4cccc(C)c4)cc3)CC2)c1	0	0	0	0	0	176	0	0	0
Cc1cccc(OCC(=O)N/N=C/c2ccccc2C(=O)O)c1	0	0	-	132	0	0	0	0	0
O=C(NN=Cc1ccco1)c1cc(-c2ccc3ccccc3c2)n[nH]1	-	-	0	-	-	-	-	-	-
CCC(/C=C1\Sc2ccc(OC)cc2N1CCO)=C\c1sc2ccc(OC)cc2[n+]1CCO	-	0	0	36[inhibitor]	0	1.0[inhibitor]	1.0[inhibitor]	0	39
SMILES	Rce1 inhib	T cell HTS	UCH37 DUB inh	MEKK3 PB1 HTS	MEKK2mut PB1 HTS	MEKK2 WT-MEK5	MEKK2wt confirm	MEKK2mut-MEK5	MEKK3-MEK5 inh
CCOCCCNC(=O)c1cc2c(s1)-c1ccccc1SC2	0	0	0	0	0	0	-	-	-
CC1=C(C(=O)OCCOc2ccccc2)C(c2coc3ccccc3c2=O)C2=C(CCCC2=O)N1 (stereo not given)	-	0	0	69.0[inhibitor]	0	0	0	0	0
Cc1ccc(S(=O)(=O)c2nc(N3CCOCC3)sc2Cl)cc1	0	0	0	124	0	0	0	0	0
CC(=NNC(=O)c1cc(-c2ccc(O)cc2)nc2ccccc12)c1cccnc1	-	-	0	-	-	-	-	-	-
S=C(NCCCN1CCOCC1)Nc1cccc(Cl)c1	0	0	0	0	0	0	-	-	-
CC(=O)Nc1cc[n+](C(C)C(=O)c2ccc(Cl)cc2)cc1 (stereo not given)	0	0	0	41[inhibitor]	0	0	0	0	0
Cc1cccc2sc(N(CCCN(C)C)C(=O)c3nc4ccccc4s3)nc12	0	0	0	67[inhibitor]	0	0	0	0	0
O=C(NN=C1c2ccccc2-c2ccccc21)c1ccccc1Br	0	0	0	4.0[inhibitor]	0	8.0[inhibitor]	0	0	0
O=C(CN1C(=O)c2cccc3cccc1c23)N1CCN(c2ccc(F)cc2)CC1	0	0	0	0	0	0	-	-	-
O=C(CCc1ccc(O)c(O)c1)NN=Cc1cc2c(cc1[N+](=O)[O-])OCO2	-	-	0	-	-	-	-	-	-
COc1ccc(C(CNC(=O)c2oc3ccc(Br)cc3c2C)N2CCCCC2)cc1 (stereo not given)	0	0	0	0	0	153	0	0	0
Cc1ccccc1C(=O)Nc1ccccc1C(=O)NN=Cc1ccco1	-	-	0	-	-	-	-	-	-
CC(=NNc1ccccc1[N+](=O)[O-])c1ccc(N2CCOCC2)cc1	-	-	0	-	-	-	-	-	-
O=C(NCC(=O)N(c1ccccc1)C(C(=O)NCC1CCCO1)c1ccccc1)c1ccco1 (stereo not given)	0	0	0	125	0	0	0	0	0
Cc1ccc(S(=O)(=O)N2CCN(CC(=O)N/N=C\C(Cl)=C\c3ccccc3)CC2)cc1	0	0	-	137	0	0	0	0	0
Cc1cc(C)nc(SCc2cc(=O)c(OC(=O)c3ccc(Br)o3)co2)n1	0	0	0	128.0	0	0	0	0	0
COc1ccccc1NCC(=O)N/N=C/C=C/c1ccccc1	0	0	-	70.0[inhibitor]	0	0	0	0	0
CCOc1ccc(CNC(=S)NN=Cc2ccc(OC)c(OC)c2)cc1	-	-	0	-	-	-	-	-	-
CCOC(=O)c1cccc(-n2c(C)nc3ccccc3c2=O)c1	0	0	0	0	0	0	-	-	-
CCSc1nnc(NC(=O)C2Cc3ccccc3CN2S(=O)(=O)CC)s1 (stereo not given)	0	0	0	12[inhibitor]	0	16[inhibitor]	0	0	0
COc1ccc(N2CCN(C(=O)CSc3nnc4c(C)cc5ccc(C)c(C)c5n34)CC2)cc1	0	0	0	36[inhibitor]	0	0	0	0	0
